Each structure is given as a SMILES string.

A short description of data set [1]: Volume of distribution at steady state in dog at 0.25 mg/kg, iv. The class given is ADME, organism-based, Canis lupus familiaris. As to conditions: in vivo, read-out: Vdss. Put shortly: (§1)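 Male dogs received a single 0.25 mg/kg iv dose in DMSO. Unbound clearance (CLu) is total clearance divided by fu, the unbound fraction in plasma.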
In data set [2] the test system is Plasma. The experiment in a line: Total plasma concentration in C57Bl/6 mouse at 30 mg/kg, po. The class given is ADME, organism-based. As to conditions: in vivo.
For data set [3], the target named is T1, PXR (NR1I2) (Homo sapiens, UniProt O75469).
T1 sequence (O75469 whole entry): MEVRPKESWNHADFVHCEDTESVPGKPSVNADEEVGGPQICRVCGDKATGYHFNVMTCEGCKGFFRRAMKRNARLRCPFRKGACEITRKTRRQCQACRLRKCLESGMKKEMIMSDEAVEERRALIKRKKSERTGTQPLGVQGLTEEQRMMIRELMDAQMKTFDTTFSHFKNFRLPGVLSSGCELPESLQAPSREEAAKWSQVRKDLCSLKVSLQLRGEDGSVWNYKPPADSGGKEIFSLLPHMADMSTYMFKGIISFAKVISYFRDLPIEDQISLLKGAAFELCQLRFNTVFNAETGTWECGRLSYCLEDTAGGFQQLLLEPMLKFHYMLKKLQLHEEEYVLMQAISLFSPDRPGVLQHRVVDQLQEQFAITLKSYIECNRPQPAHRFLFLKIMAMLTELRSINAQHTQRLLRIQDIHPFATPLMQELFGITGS
Nature of the data set: Activation of human PXR at 10 uM in presence of rifampicin. The class given is ADME. As to conditions: read-out: Activity.

The subject of data set [4] is Plasma. Nature of the data set: Unbound plasma concentration in C57Bl/6 mouse at 300 mg/kg, po. As to conditions: in vivo. The class given is ADME, organism-based.
The target of data set [5] is Cytochrome P450 3A4 (Homo sapiens, UniProt P08684). Nature of the data set: Induction of CYP3A4 in human hepatocytes at 10 uM relative to rifampicin.
Sequence of Cytochrome P450 3A4 (P08684 whole entry): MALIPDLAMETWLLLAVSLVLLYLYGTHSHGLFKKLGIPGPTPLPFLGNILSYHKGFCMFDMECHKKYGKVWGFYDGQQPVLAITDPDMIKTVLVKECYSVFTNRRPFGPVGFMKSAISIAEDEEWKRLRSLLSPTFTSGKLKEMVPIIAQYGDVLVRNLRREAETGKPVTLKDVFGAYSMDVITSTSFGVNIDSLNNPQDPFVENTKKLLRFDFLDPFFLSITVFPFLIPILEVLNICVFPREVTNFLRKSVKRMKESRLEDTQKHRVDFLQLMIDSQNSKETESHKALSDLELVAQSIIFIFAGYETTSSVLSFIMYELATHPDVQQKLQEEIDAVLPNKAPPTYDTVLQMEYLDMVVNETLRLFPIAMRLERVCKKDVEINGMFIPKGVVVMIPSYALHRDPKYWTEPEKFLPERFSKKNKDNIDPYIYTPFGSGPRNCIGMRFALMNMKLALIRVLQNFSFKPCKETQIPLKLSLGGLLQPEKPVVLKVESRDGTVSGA
Data set [6] in a line: Half life in dog at 0.25 mg/kg, iv. The data set is classed as ADME, organism-based, Canis lupus familiaris. As to conditions: in vivo. Put shortly:
as §1

The nature of data set [7]: Total clearance in rat at 0.5 mg/kg, iv. The class given is ADME, organism-based. As to conditions: in vivo. A digest of the protocol:
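Male rats given a single 0.5 mg/kg iv dose in DMSO. Unbound clearance (CLu) is total clearance divided by fu, the unbound fraction in plasma.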

In the case of `COc1cc(-c2cccc(C(F)(F)F)c2)c(F)cc1-c1nccc2cc(S(=O)(=O)Nc3ccon3)ccc12`, the Vd in data set [1] is 0.56 L/kg. In addition, the concentration in data set [2] came to 21.2 µM. Also, the activity at 10 µM in data set [3] worked out at 1%. Besides, the “Cp(f)” value in data set [4] worked out at 1.59 µM. Further, in data set [5], the Activity came out at 7%. Moreover, the half-life in data set [6] was 20 h. Further, the clearance in data set [7] is 3.83 mL/min/kg.

These data come from ChEMBL document CHEMBL4011598, “Sulfonamides as Selective NaV1.7 Inhibitors: Optimizing Potency and Pharmacokinetics While Mitigating Metabolic Liabilities” (J Med Chem, 2017).
